# Legend:
# UACC-62 = experiment: Cytotoxicity against human UACC62 cells after 48 hrs by sulforhodamine B assay; format: functional; conditions: UACC-62, 48 h
# Method in brief: (§1)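 Cells grown in RPMI 1640 with 5% FBS at 37 °C, 5% CO2, with penicillin/streptomycin. Treated for 48 h with compound in DMSO/RPMI at […]. Fixed with 50% trichloroacetic acid, protein stained with sulforhodamine B and read at 540 nm. TGI (total growth inhibition) obtained by non-linear regression of the concentration–response curves.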
# MCF7 = experiment: Cytotoxicity against human MCF7 cells after 48 hrs by sulforhodamine B assay; format: functional; conditions: MCF7, 48 h; method in brief: as §1
# [1] = Cytotoxicity against human NCI-ADR-RES cells after 48 hrs by sulforhodamine B assay; format: functional; method in brief: as §1
# 786-0 = experiment: Cytotoxicity against human 786-0 cells after 48 hrs by sulforhodamine B assay; format: functional; conditions: 786-0, 48 h; method in brief: as §1
# NCI-H460 = experiment: Cytotoxicity against human NCI-H460 cells after 48 hrs by sulforhodamine B assay; format: functional; conditions: NCI-H460, 48 h; method in brief: as §1
# [2] = Cytotoxicity against human PCO3 cells after 48 hrs by sulforhodamine B assay; format: functional; conditions: PCO3, 48 h; method in brief: as §1
# OVCAR-3 = experiment: Cytotoxicity against human OVCAR-3 cells after 48 hrs by sulforhodamine B assay; format: functional; conditions: OVCAR-3, 48 h; method in brief: as §1
# HT-29 = experiment: Cytotoxicity against human HT-29 cells after 48 hrs by sulforhodamine B assay; format: functional; conditions: HT-29, 48 h; method in brief: as §1
# U-251 = experiment: Cytotoxicity against human U251 cells after 48 hrs by sulforhodamine B assay; format: functional; conditions: U-251, 48 h; method in brief: as §1
# Mus musculus [3] = experiment: Acute toxicity in BALB/C mouse assessed as mortality at up to 300 mg/kg, ip after 4 hrs; format: organism-based; parameters: dose 300 mg/kg, route intraperitoneal; conditions: in vivo
# Method in brief: (§2)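 Balb/C mice (20–35 g) dosed intraperitoneally at 50, 100 and 300 mg/kg. Observed for 4 h, then daily for 14 days, for body weight loss, locomotion, behaviour (agitation, lethargy), respiration, salivation, tearing eyes, cyanosis and mortality.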
# Mus musculus [4] = experiment: Acute toxicity in BALB/C mouse assessed as mortality at up to 300 mg/kg, ip after 15 days; format: organism-based; parameters: dose 300 mg/kg, route intraperitoneal; conditions: in vivo, 360 h; method in brief: as §2
# [5] = Antitumor activity against mouse EAC cells xenografted in BALB/C mouse assessed as inhibition of increase in tumor volume at 50 mg/kg, ip administered every 3 days measured on day 10 relative to control; format: functional; conditions: Ehrlich, route intraperitoneal
# Method in brief: (§3)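 Ehrlich cells kept as ascites by weekly ip passage of 5 × 10^5 cells in mice. Balb/C mice (n = 8/group) inoculated with 2.5 × 10^6 cells into the right hind footpad. Dosed ip every third day from day 3, vehicle 0.9% saline. Tumour volume taken as plethysmometer paw volume minus basal, every third day to day 15. Reported as % inhibition vs vehicle ± SD; ANOVA.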
# [6] = Antitumor activity against mouse EAC cells xenografted in BALB/C mouse assessed as inhibition of increase in tumor volume at 50 mg/kg, ip administered every 3 days measured on day 15 relative to control; format: functional; conditions: Ehrlich, route intraperitoneal; method in brief: as §3
# [7] = Antitumor activity against mouse EAC cells xenografted in BALB/C mouse assessed as reduction of tumor weight at 50 mg/kg, ip administered every 3 days measured on day 15 relative to control; format: functional; conditions: Ehrlich, route intraperitoneal
# Method in brief: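 Ehrlich footpad tumour model in Balb/C mice (n = 8/group, 2.5 × 10^6 cells) with ip dosing every third day from day 3 in 0.9% saline. Mice sacrificed on day 15 and both hind paws weighed. Relative tumour weight = (tumour paw − healthy paw weight)/body weight. Reported as % inhibition vs vehicle ± SD; ANOVA.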
# Mus musculus [8] = experiment: Acute toxicity in BALB/C mouse assessed as reduction of body weight at up to 50 mg/kg, ip after 15 days; format: organism-based; parameters: dose 50 mg/kg, route intraperitoneal; conditions: in vivo, 360 h; method in brief: as §2
# [9] = Antitumor activity against mouse EAC cells xenografted in BALB/C mouse assessed as inhibition of increase in tumor volume at 50 mg/kg, ip administered every 3 days measured on day 13 relative to control; format: functional; conditions: Ehrlich, route intraperitoneal; method in brief: as §3
# [10] = Antitumor activity against mouse EAC cells xenografted in BALB/C mouse assessed as inhibition of tumor growth at 10 mg/kg, ip administered every 3 days measured on day 7 relative to control; format: functional; conditions: Ehrlich, route intraperitoneal
# Method in brief: (§4)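 Ehrlich cells were kept as ascites by weekly peritoneal passage in mice. Balb/C mice (n = 8/group) received 2.5 × 10^6 cells in 60 µL into the right hind footpad. Dosing was intraperitoneal every third day from day 3, with saline 0.9% vehicle. Tumor volume was plethysmometer paw volume minus basal volume, read every third day to day 15, and reported as % inhibition versus vehicle ± SD.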
# [11] = Antitumor activity against mouse EAC cells xenografted in BALB/C mouse assessed as inhibition of tumor growth at 10 mg/kg, ip administered every 3 days measured on day 15 relative to control; format: functional; conditions: Ehrlich, route intraperitoneal; method in brief: as §4
# [12] = Antitumor activity against mouse EAC cells xenografted in BALB/C mouse assessed as reduction of tumor weight at 10 mg/kg, ip administered every 3 days measured on day 15 relative to control; format: functional; conditions: Ehrlich, route intraperitoneal
# Method in brief: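 Ehrlich cells (2.5 × 10^6 in 60 µL) were injected into the right hind footpad of Balb/C mice (n = 8/group). Dosing was intraperitoneal every third day from day 3, with saline 0.9% vehicle. On day 15 both hind paws were removed and weighed. Relative tumor weight was (tumor paw − healthy paw weight)/body weight, reported as % inhibition versus vehicle ± SD.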
# Mus musculus [13] = experiment: Acute toxicity in BALB/C mouse assessed as reduction of body weight at up to 10 mg/kg, ip after 15 days; format: organism-based; parameters: dose 10 mg/kg, route intraperitoneal; conditions: in vivo, 360 h
# Method in brief: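 Body weight and toxicity signs were tracked in Balb/C mice (n = 8/group) carrying Ehrlich footpad tumors. Dosing was intraperitoneal every third day from day 3 after inoculation, four treatments in total, with saline 0.9% vehicle. Mice were weighed throughout until sacrifice on day 15.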
SMILES,TGI (UACC-62) [µM],TGI (MCF7) [µM],TGI [1] [µM],TGI (786-0) [µM],TGI (NCI-H460) [µM],TGI [2] [µM],TGI (OVCAR-3) [µM],TGI (HT-29) [µM],TGI (U-251) [µM],Activity (Mus musculus [3]),Activity (Mus musculus [4]),inhibition in vivo at 50 mg/kg [5] [%],inhibition in vivo at 50 mg/kg [6] [%],inhibition in vivo at 50 mg/kg [7] [%],Activity (Mus musculus [8]),inhibition in vivo at 50 mg/kg [9] [%],inhibition in vivo at 10 mg/kg [10] [%],inhibition in vivo at 10 mg/kg [11] [%],inhibition in vivo at 10 mg/kg [12] [%],Activity (Mus musculus [13])
O=C1C=CC[C@@H](/C=C/c2ccccc2)O1,76.4,77,11.5,28.7,44.1,24,> 100,57.6,24.1,Non-toxic,Non-toxic,53.7,48.7,39.7,Non-toxic,–,–,–,–,–
O=C1C=CC[C@H](/C=C/c2ccccc2)O1 [GONIOTHALAMIN],21.6,21.7,1.2,18.6,32.4,13.5,8.31,22,13.4,Non-toxic,Non-toxic,–,37.4,25.3,Non-toxic,21.9,–,–,–,–
O=c1[nH]cc(F)c(=O)[nH]1 [FLUOROURACIL],–,–,–,–,–,–,–,–,–,–,–,–,–,–,–,–,41.7,57.6,46.1,Non-toxic

# From ChEMBL document CHEMBL1240522, “Effect of goniothalamin on the development of Ehrlich solid tumor in mice” (Bioorg Med Chem, 2010)
